Publication PMC4503318 (Chemistry & biology, 2015)
Where two headings read alike, the source gives them in different places.

What was measured:
PfLysRS [1] = target: T1, PfLysRS (Plasmodium falciparum, UniProt Q8IDJ8); experiment: Thermal shift assay, PfLysRS; assay type: binding, P. falciparum
HsLysRS = HsLysRS (Homo sapiens, UniProt Q15046); experiment: Thermal shift assay, HsLysRS; assay type: binding
Pf-like human LysRS = Pf-like human LysRS (Homo sapiens, UniProt Q15046, P300T/Q321V/T337S); experiment: Thermal shift assay, Pf-like human LysRS; assay type: binding
Pf-like human LysRS, sequence (Q15046 70-584 P300T/Q321V/T337S): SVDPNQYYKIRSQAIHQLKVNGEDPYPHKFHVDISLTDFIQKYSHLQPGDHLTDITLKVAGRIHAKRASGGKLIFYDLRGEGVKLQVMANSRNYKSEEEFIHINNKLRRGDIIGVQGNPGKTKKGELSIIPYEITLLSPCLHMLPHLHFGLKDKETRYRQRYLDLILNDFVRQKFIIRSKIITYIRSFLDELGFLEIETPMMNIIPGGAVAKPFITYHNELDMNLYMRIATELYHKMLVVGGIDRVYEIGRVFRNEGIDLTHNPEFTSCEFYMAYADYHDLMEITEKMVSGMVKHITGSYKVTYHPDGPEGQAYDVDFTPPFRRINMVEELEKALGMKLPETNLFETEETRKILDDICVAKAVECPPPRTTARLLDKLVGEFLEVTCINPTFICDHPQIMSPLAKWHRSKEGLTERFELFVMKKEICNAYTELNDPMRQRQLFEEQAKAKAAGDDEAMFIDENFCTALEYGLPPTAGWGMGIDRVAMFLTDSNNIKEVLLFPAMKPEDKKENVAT
Pf-like human LysRS, sequence (Q13155 1-36 partner limits assumed): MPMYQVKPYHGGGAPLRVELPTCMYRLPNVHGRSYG
In short: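 Pf-like human LysRS (residues 70-584) was co-expressed in E. coli BL21(DE3) with His-tagged AIMP2/p38 1-36 and purified by Ni affinity and gel filtration. A 2× mix held 4 μM protein in Tris-HCl pH 8.0/NaCl/DTT, plus 40 μM test compound, 1 mM lysine, 40 μM ATP or 2 mM CaCl2. It sat 30 min at room temperature, then was chilled and mixed 1:1 with dye. Fluorescence was read during heating from 10 to 90 °C at 1 °C/min, averaging 8 curves. Tm was fitted by Levenberg-Marquardt. Kd was extrapolated to 25 °C, assuming 62760 J/mol binding enthalpy. Kd was not determined for negative ΔTm.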

Colletotrichum acutatum = conditions: CP at 30 μM; ref Wang et al., 2013; cited from earlier work
Colletotrichum fragariae = conditions: CP at 30 μM; ref Wang et al., 2013; cited from earlier work
[2] = test system: Colletotrichum gloeosporioides; conditions: CP at 30 μM; ref Wang et al., 2013; cited from earlier work
Phomopsis viticola = conditions: CP at 30 μM; ref Wang et al., 2013; cited from earlier work
[3] = test system: blood- and liver- stage Plasmodium falciparum parasite forms; conditions: Plasmodium parasites compared to mammalian cells; ref Hoepfner et al., 2012; cited from earlier work
human cells = conditions: ref Hoepfner et al., 2012; cited from earlier work
PfLysRS [4] = target: T1, PfLysRS; conditions: yeast-growth-based assay; ref Hoepfner et al., 2012; cited from earlier work
[5] = test system: yeast LysRS Q324V and T340S; conditions: Q324V and T340S mutations of yeast LysRS; ref Hoepfner et al., 2012; cited from earlier work
E. coli = conditions: up to 100 μg/ml CP; ref Anke, 1979; cited from earlier work
IleRS = conditions: ref Hughes and Mellows, 1980; cited from earlier work
[6] = HsLysRS, ligand alone (no lysine co-ligand for ATP/CP)
[7] = Pf-like human LysRS, ligand alone (no lysine co-ligand for ATP/CP)
[8] = Pf-like human LysRS, with lysine
[9] = PfLysRS, ligand alone (no lysine co-ligand), estimated from ΔTm, 25°C

HsLysRS, sequence (Q15046 70-584): as the sequence (Q15046 70-584 P300T/Q321V/T337S) above, with T231P, V252Q, S268T counted along it
HsLysRS, sequence (Q13155 1-36 partner limits assumed): as the sequence (Q13155 1-36 partner limits assumed) above

SMILES: Nc1ncnc2c1ncn2[C@@H]1O[C@H](COP(=O)(O)OP(=O)(O)OP(=O)(O)O)[C@@H](O)[C@H]1O [ATP]
- ΔTm (PfLysRS [1]; PfLysRS, with lysine): 0.6 °C
- ΔTm (HsLysRS; [6]): -0.2 °C
- ΔTm (HsLysRS; HsLysRS, with lysine): 0.9 °C
- Kd (HsLysRS; HsLysRS, with lysine, estimated from ΔTm, 25°C): 2.8 µM
- ΔTm (Pf-like human LysRS; [7]): -0.9 °C
- ΔTm (Pf-like human LysRS; [8]): 0.9 °C
- Kd (Pf-like human LysRS; Pf-like human LysRS, with lysine, estimated from ΔTm, 25°C): 2200 nM

SMILES: C[C@H]1CCC[C@H](C[C@H]2Cc3cc(O)cc(O)c3C(=O)O2)O1 [CP, cladosporin]
- Kd (PfLysRS [1]; PfLysRS, K-CP (with lysine)): ~2.4 nM
- Kd (PfLysRS [1]; [9]): 1500 nM
- Kd (PfLysRS [1]; PfLysRS, with lysine, estimated from ΔTm, 25°C): 2.4 nM
- binding affinity tighter than in HsLysRS (PfLysRS [1]; PfLysRS vs HsLysRS, with lysine): 1375 fold
- stabilization by CP together with lysine relative to CP-alone (PfLysRS [1]; PfLysRS, 17.1 °C vs 2.4 °C): 7 fold
- stabilization effect with non-cognate amino acids (PfLysRS [1]; PfLysRS, CP, lysine replaced with any of the other 19 non-cognate amino acids): did not yield stabilization effect
- increase of binding affinity by the presence of lysine (PfLysRS [1]; PfLysRS, Kd with lysine vs no lysine): 625 fold
- ΔTm at 40 µM (PfLysRS [1]; read-out: ΔTm): 2.4 °C
- Kd (HsLysRS): 3.3 µM
- stabilization effect (melting temperature) (HsLysRS; HsLysRS, CP even with the presence of lysine): < 2 °C
- ΔTm (HsLysRS; [6]): -0.8 °C
- ΔTm (HsLysRS; HsLysRS, with lysine): 0.3 °C
- Kd (Pf-like human LysRS): 2100 nM
- stabilization effect (melting temperature) (Pf-like human LysRS; Pf-like human LysRS, CP even with the presence of lysine): < 2 °C
- ΔTm (Pf-like human LysRS; [7]): -1.1 °C
- ΔTm (Pf-like human LysRS; [8]): 1.0 °C
- inhibition of growth (Colletotrichum acutatum): over 80%
- inhibition of growth (Colletotrichum fragariae): over 80%
- inhibition of growth [2]: over 80%
- inhibition of growth (Phomopsis viticola): over 80%
- selectivity index (IC50/CC50) [3]: > 111
- effect on the growth of human cells (human cells): little effect
- potency against PfLysRS relative to HsLysRS or yeast LysRS (PfLysRS [4]): 1000 fold
- increase of sensitivity for CP inhibition [5]: 40 fold
- effect on growth of E. coli (E. coli): not affected

SMILES: NCCCC[C@H](N)C(=O)O [Lysine, L-lysine]
- Kd (PfLysRS [1]; [9]): 34100 nM
- ΔTm at 1000 µM (PfLysRS [1]; read-out: ΔTm): 2.7 °C
- Kd (HsLysRS): 84.9 µM
- ΔTm (HsLysRS): 0.1 °C
- ΔTm (Pf-like human LysRS; [7]): -0.2 °C

SMILES: C/C(=C\C(=O)OCCCCCCCCC(=O)O)C[C@@H]1OC[C@H](C[C@@H]2O[C@H]2[C@@H](C)[C@H](C)O)[C@@H](O)[C@H]1O [mupirocin]
- selectivity for pathogenic over mammalian IleRS (IleRS): about 8000 fold
